According to ChEMBL document CHEMBL4368909, “Identification of Dihydrofuro[3,4- d]pyrimidine Derivatives as Novel HIV-1 Non-Nucleoside Reverse Transcriptase Inhibitors with Promising Antiviral Activities and Desirable Physicochemical Properties” (J Med Chem, 2019):
≈ marks a conversion by molar mass, not a printed value.

Columns and labels:
[1] = Aqueous solubility of the compound at pH at 7.4 by HPLC analysis; type: physicochemical; details: buffer, pH 7.4
Method in brief: (§1)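 Aqueous solubility read by HPLC in buffer at pH 2.0, 7.0 or 7.4.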

[2] = tested on: Human immunodeficiency virus 1; test: Antiviral activity against wild type HIV1 3B infected in human MT4 cells assessed as reduction in virus-induced cytopathic effect after 5 days by MTT assay; type: functional, organism-based; details: Human immunodeficiency virus 1, 3B, MT4, 120 h
[3] = tested on: Human immunodeficiency virus 1; test: Antiviral activity against HIV1 RES056 infected in human MT4 cells assessed as reduction in virus-induced cytopathic effect after 5 days by MTT assay; type: functional, organism-based; details: Human immunodeficiency virus 1, RES056, MT4, 120 h
[4] = tested on: MT4; test: (§2) Cytotoxicity against human MT4 cells after 5 days by MTT assay; type: cell-based; details: mt4, 120 h
[5] = Selectivity ratio of CC50 for human MT4 cells to EC50 for HIV1 3B infected in human MT4 cells; type: toxicity, cell-based; details: read-out: Ratio CC50/EC50
[6] = Selectivity ratio of CC50 for human MT4 cells to EC50 for HIV1 RES056 infected in human MT4 cells; type: toxicity, cell-based; details: read-out: Ratio CC50/EC50
[7] = tested on: Human immunodeficiency virus 1; test: Antiviral activity against HIV1 harboring reverse transcriptase L100I mutant infected in human MT4 cells assessed as reduction in virus-induced cytopathic effect after 5 days by MTT assay; type: functional, organism-based; details: Human immunodeficiency virus 1, MT4, 120 h
[8] = tested on: Human immunodeficiency virus 1; test: Antiviral activity against HIV1 harboring reverse transcriptase K103N mutant infected in human MT4 cells assessed as reduction in virus-induced cytopathic effect after 5 days by MTT assay; type: functional, organism-based; details: Human immunodeficiency virus 1, MT4, 120 h
[9] = tested on: Human immunodeficiency virus 1; test: Antiviral activity against HIV1 harboring reverse transcriptase Y181C mutant infected in human MT4 cells assessed as reduction in virus-induced cytopathic effect after 5 days by MTT assay; type: functional, organism-based; details: Human immunodeficiency virus 1, MT4, 120 h
[10] = tested on: Human immunodeficiency virus 1; test: Antiviral activity against HIV1 harboring reverse transcriptase Y188L mutant infected in human MT4 cells assessed as reduction in virus-induced cytopathic effect after 5 days by MTT assay; type: functional, organism-based; details: Human immunodeficiency virus 1, MT4, 120 h
[11] = tested on: Human immunodeficiency virus 1; test: Antiviral activity against HIV1 harboring reverse transcriptase E138K mutant infected in human MT4 cells assessed as reduction in virus-induced cytopathic effect after 5 days by MTT assay; type: functional, organism-based; details: Human immunodeficiency virus 1, MT4, 120 h
[12] = tested on: Human immunodeficiency virus 1; test: Antiviral activity against HIV1 harboring reverse transcriptase F227L/V106A double mutant infected in human MT4 cells assessed as reduction in virus-induced cytopathic effect after 5 days by MTT assay; type: functional, organism-based; details: Human immunodeficiency virus 1, MT4, 120 h
[13] = Selectivity ratio of CC50 for human MT4 cells to EC50 for HIV1 harboring reverse transcriptase L100I mutant infected in human MT4 cells; type: toxicity, cell-based; details: read-out: Ratio CC50/EC50
[14] = Selectivity ratio of CC50 for human MT4 cells to EC50 for HIV1 harboring reverse transcriptase K103N mutant infected in human MT4 cells; type: toxicity, cell-based; details: read-out: Ratio CC50/EC50
[15] = Selectivity ratio of CC50 for human MT4 cells to EC50 for HIV1 harboring reverse transcriptase Y181C mutant infected in human MT4 cells; type: toxicity, cell-based; details: read-out: Ratio CC50/EC50
[16] = Selectivity ratio of CC50 for human MT4 cells to EC50 for HIV1 harboring reverse transcriptase Y188L mutant infected in human MT4 cells; type: toxicity, cell-based; details: read-out: Ratio CC50/EC50
[17] = Selectivity ratio of CC50 for human MT4 cells to EC50 for HIV1 harboring reverse transcriptase E138K mutant infected in human MT4 cells; type: toxicity, cell-based; details: read-out: Ratio CC50/EC50
[18] = Selectivity ratio of CC50 for human MT4 cells to EC50 for HIV1 harboring reverse transcriptase F227L/V106A double mutant infected in human MT4 cells; type: toxicity, cell-based; details: read-out: Ratio CC50/EC50
[19] = tested on: Human immunodeficiency virus 1; test: Resistance factor, ratio of EC50 for HIV1 harboring reverse transcriptase L100I mutant to EC50 for wild type HIV1; type: functional
Method in brief: (§3)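 The resistance factor is the EC50 against the mutant strain divided by the EC50 against wild-type HIV-1. Both were measured in MT-4 cells by MTT read-out of protection from virus-induced cytopathicity.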

[20] = tested on: Human immunodeficiency virus 1; test: Resistance factor, ratio of EC50 for HIV1 harboring reverse transcriptase K103N mutant to EC50 for wild type HIV1; type: functional; method in brief: as §3
[21] = tested on: Human immunodeficiency virus 1; test: Resistance factor, ratio of EC50 for HIV1 harboring reverse transcriptase Y181C mutant to EC50 for wild type HIV1; type: functional; method in brief: as §3
[22] = tested on: Human immunodeficiency virus 1; test: Resistance factor, ratio of EC50 for HIV1 harboring reverse transcriptase Y188L mutant to EC50 for wild type HIV1; type: functional; method in brief: as §3
[23] = tested on: Human immunodeficiency virus 1; test: Resistance factor, ratio of EC50 for HIV1 harboring reverse transcriptase E138K mutant to EC50 for wild type HIV1; type: functional; method in brief: as §3
[24] = tested on: Human immunodeficiency virus 1; test: Resistance factor, ratio of EC50 for HIV1 harboring reverse transcriptase F227L/V106A double mutant to EC50 for wild type HIV1; type: functional; method in brief: as §3
[25] = molecular target: Human immunodeficiency virus type 1 reverse transcriptase (Human immunodeficiency virus 1, UniProt Q72547); test: Inhibition of recombinant HIV1 reverse transcriptase using (DIG)-dUTP and biotin-labeled dNTPs as substrate after 1 hr by ELISA
[26] = Aqueous solubility of the compound at pH at 7 by HPLC analysis; type: physicochemical; details: buffer, pH 7; method in brief: as §1
[27] = Aqueous solubility of the compound at pH at 2 by HPLC analysis; type: physicochemical; details: buffer, pH 2; method in brief: as §1
[28] = Aqueous solubility of the compound in FASSIF by HPLC analysis; type: physicochemical; details: simulated gi fluid
Method in brief: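 Solubility read by HPLC in fasted state simulated intestinal fluid (FaSSIF).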

[29] = tested on: Human immunodeficiency virus 2; test: Antiviral activity against HIV2 ROD infected in human MT4 cells assessed as reduction in virus-induced cytopathic effect after 5 days by MTT assay; details: Human immunodeficiency virus 2, ISOLATE ROD, MT4, 120 h
[30] = as §2; type: cell-based; details: MT4 cells
[31] = Protein binding in rat plasma assessed as recovery rate at 1 uM after 5 hrs by LC/MS analysis; type: ADME, cell-free
Method in brief: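 Equilibrium dialysis against plasma proteins: human plasma for line 1, Wistar rat plasma for line 2. Reference drug tested at 1 μM. Recovery rate reported alongside percent protein-binding rate.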

SMILES	EC50 [2] [nM]	EC50 [3] [nM]	CC50 [4] [nM]	selectivity ratio [5]	selectivity ratio [6]	EC50 [7] [nM]	EC50 [8] [nM]	EC50 [9] [nM]	EC50 [10] [nM]	EC50 [11] [nM]	EC50 [12] [nM]	selectivity ratio [13]	selectivity ratio [14]	selectivity ratio [15]	selectivity ratio [16]	selectivity ratio [17]	selectivity ratio [18]	Ratio EC50 [19]	Ratio EC50 [20]	EC50 [29] [nM]	also measured
Cc1cc(C#N)cc(C)c1Oc1nc(NC2CCN(Cc3ccc(S(N)(=O)=O)cc3)CC2)nc2c1COC2	2.8	38	27500	9520	725	3	2.9	5.4	15.2	7.9	12.7	8940	9220	5090	1810	3470	2270	1.1	1	≥ 8370	solubility [1]: 5.68 µg/mL (≈ 10.6 µM); Ratio EC50 [21]: 1.9; Ratio EC50 [22]: 5.3; Ratio EC50 [23]: 2.7; Ratio EC50 [24]: 4.2; IC50 [25]: 109 nM; solubility [26]: 10.3 µg/mL (≈ 19.3 µM); solubility [27]: 174 µg/mL (≈ 325 µM); solubility [28]: 8.42 µg/mL (≈ 15.7 µM)
Cc1cc(C#N)cc(C)c1Oc1nc(NC2CCN(Cc3cccc(C(N)=O)c3)CC2)nc2c1SCCC2	5.1	1050		1140	5.5															> 5800	CC50 at 120 h [30]: 5800 nM
Cc1cc(C#N)cc(C)c1Oc1nc(NC2CCN(Cc3ccc(S(N)(=O)=O)cc3)CC2)nc2c1SCC2	4.3	28.8	19900	4580	692	5.8	5.9	8	10.1	12.8	13.7	2880	2840	2070	1640	1300	1220	1.2	1.3	6550	solubility [1]: 2.54 µg/mL (≈ 4.61 µM); Ratio EC50 [21]: 1.7; Ratio EC50 [22]: 2.2; Ratio EC50 [23]: 2.7; Ratio EC50 [24]: 2.9; IC50 [25]: 74 nM; solubility [26]: 8.26 µg/mL (≈ 15 µM); solubility [27]: 192 µg/mL (≈ 349 µM); solubility [28]: 10 µg/mL (≈ 18.2 µM)
Cc1cc(C#N)cc(C)c1Oc1nc(NC2CCN(Cc3ccc(S(C)(=O)=O)cc3)CC2)nc2c1COC2	1.9	41.6	31300	15900	752	3.4	2	4.9	7.9	7.8	7.2	9050	15200	6320	3940	3990	4350	1.8	1	> 27000	solubility [1]: < 1 µg/mL; Ratio EC50 [21]: 2.5; Ratio EC50 [22]: 4; Ratio EC50 [23]: 4; Ratio EC50 [24]: 3.7; IC50 [25]: 77 nM; solubility [26]: 1.37 µg/mL (≈ 2.57 µM); solubility [27]: 164 µg/mL (≈ 307 µM); solubility [28]: 23.6 µg/mL (≈ 44.2 µM)
Cc1cc(C#N)cc(C)c1Oc1nc(NC2CCN(Cc3ccncc3)CC2)nc2c1COC2	2.3	43.1	37600	15900	871	4.1	1.2	4.9	7.8	6.2	10.5	9040	31200	7630	4770	6020	3580	1.8	0.5	5120	Ratio EC50 [21]: 2.1; Ratio EC50 [22]: 3.3; Ratio EC50 [23]: 2.6; Ratio EC50 [24]: 4.4; IC50 [25]: 56 nM; solubility [26]: 14.6 µg/mL (≈ 32 µM); solubility [27]: 223 µg/mL (≈ 488 µM); solubility [28]: 8.57 µg/mL (≈ 18.8 µM)
Cc1cc(C#N)cc(C)c1Oc1nc(NC2CCN(Cc3ccc(C(N)=O)cc3)CC2)nc2c1SCC2	4.8	43.6	165000	34200	3800	15.2	5	8.4	22.1	15.3	36.5	9580	28900	17300	6590	9520	4000	3.3	1.1	> 165000	Ratio EC50 [21]: 1.8; Ratio EC50 [22]: 4.8; Ratio EC50 [23]: 3.3; Ratio EC50 [24]: 7.9; IC50 [25]: 66 nM
CC(=O)CC(c1ccccc1)c1c(O)c2ccccc2oc1=O (configuration not stated) [WARFARIN]																					Drug recovery [31]: 107%
